Some results are limits rather than exact numbers.

Data set [1] relates to Mus musculus. Kind of data set: In vivo threshold minimum effective dose for inhibition of LPS-induced TNF-alpha production in mice after oral administration. The class given is functional.
Data set [2] is filed under the species Mus musculus. Kind of data set: Inhibitory concentration against TNF-alpha production in mouse macrophages. The class given is functional.
For data set [3], the system named is Rattus norvegicus. The data set can be described thus: In vivo threshold minimum effective dose for inhibition of rat paw-swelling after oral bid dosing for 14 days. The class given is functional.
Data set [4] in a line: (§1) Area under concentration-curve (from 0-infinity) for a compound in plasma of rats after oral administration. Particulars: rat. Also on record: time infinity, route oral. The class given is ADME.
Data set [5] addresses Mitogen-activated protein kinase 14 (Homo sapiens, UniProt Q16539). The data set can be described thus: Inhibition of human recombinant Mitogen activated protein kinase p38 alpha activity using ATP[gamma-33P] and EGFR 21mer-peptide. An outline of the steps: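 Recombinant human p38α, filter binding format with ATP[γ-33P] and EGFR 21-mer peptide substrate; IC50 in nM, n determinations per compound.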

Data set [6] has as its system Rattus norvegicus. The data set can be described thus: In vivo threshold minimum effective dose for inhibition of bone erosion and cartilage destruction in rat after oral bid dosing for 14 days. The format is functional.
Data set [7] deals with Rattus norvegicus. Kind of data set: Inhibition of TNF-alpha production in rat joint after oral administration at 3 mg/Kg. The class given is functional.
Another data set concerns the target Cytochrome P450 3A4 (Homo sapiens, UniProt P08684). The data set can be described thus: In vitro inhibitory concentration against Cytochrome P450 3A4. The class given is ADME.
Data set [8] is described as follows: Bioavailability of compound in rat plasma after oral administration. The class given is ADME, organism-based.
Data set [9] in a line: as §1. Also on record: route oral, time infinity. As to conditions: rat. The class given is ADME.

Cytochrome P450 3A4, sequence (P08684 whole entry): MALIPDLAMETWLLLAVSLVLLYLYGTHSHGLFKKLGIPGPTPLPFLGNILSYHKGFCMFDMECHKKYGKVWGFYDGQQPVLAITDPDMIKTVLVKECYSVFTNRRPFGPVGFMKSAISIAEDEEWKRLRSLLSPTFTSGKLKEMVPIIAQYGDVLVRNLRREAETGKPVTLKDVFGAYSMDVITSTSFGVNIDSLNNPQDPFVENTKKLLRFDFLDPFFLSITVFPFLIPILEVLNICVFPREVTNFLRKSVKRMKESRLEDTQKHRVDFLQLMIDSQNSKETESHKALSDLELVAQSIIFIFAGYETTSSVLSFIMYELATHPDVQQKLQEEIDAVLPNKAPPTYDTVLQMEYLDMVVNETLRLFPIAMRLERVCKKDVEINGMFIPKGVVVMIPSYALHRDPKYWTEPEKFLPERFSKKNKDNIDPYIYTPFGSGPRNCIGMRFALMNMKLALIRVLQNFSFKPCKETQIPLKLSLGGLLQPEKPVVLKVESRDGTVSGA
Mitogen-activated protein kinase 14, sequence (Q16539 whole entry): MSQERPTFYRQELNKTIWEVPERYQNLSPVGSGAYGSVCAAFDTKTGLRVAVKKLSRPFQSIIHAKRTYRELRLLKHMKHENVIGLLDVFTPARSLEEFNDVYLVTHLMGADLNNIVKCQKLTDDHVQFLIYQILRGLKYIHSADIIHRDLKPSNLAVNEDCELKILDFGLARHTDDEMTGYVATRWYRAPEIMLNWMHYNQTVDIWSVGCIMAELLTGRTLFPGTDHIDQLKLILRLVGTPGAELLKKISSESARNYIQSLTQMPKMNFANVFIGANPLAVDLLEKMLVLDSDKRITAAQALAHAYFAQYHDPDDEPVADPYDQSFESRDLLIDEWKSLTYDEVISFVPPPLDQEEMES

In general, IC50 refers to the midpoint of a concentration-inhibition curve. In general, inhibition in vivo refers to the drop in the measured response relative to a control, in per cent. For the compound `CC(C)(C)c1nc(-c2ccc(F)cc2F)c(-c2ccc3nc(N)n(S(=O)(=O)C(C)(C)C)c3c2)[nH]1.CS(=O)(=O)O`, the TMED50 in the data set on Mus musculus [1] amounted to 5.3 mg/kg; in the data set on Rattus norvegicus [3], 1.5 mg/kg; in the data set on Rattus norvegicus [6], 4.2 mg/kg. The IC50 in the data set listed under Mus musculus [2] was found to be 1.6 nM; in data set [5], 4.8 nM. Further, the AUC 0-inf in data set [4] came out at 28.3 µM·h. For the same compound, in the data set with Rattus norvegicus [7], at 3 mg/kg the inhibition in vivo was 82%.
`CCc1nc(-c2ccc(F)cc2)c(-c2ccc3nc(N)n(S(=O)(=O)C(C)C)c3c2)[nH]1.CS(=O)(=O)O`: the TMED50 in the data set with Mus musculus [1] amounted to 6.5 mg/kg. Further, the IC50 against Cytochrome P450 3A4 is 4.4 µM; in the data set filed under Mus musculus [2], 47.2 nM; in [5], 4.7 nM.
As for `CC(C)S(=O)(=O)n1c(N)nc2ccc(-c3nc(C4CCNCC4)[nH]c3-c3ccccc3)cc21`, the half-inhibitory concentration (IC50) in the data set filed under Mus musculus [2] was found to be 2880 nM; in data set [5], 2.7 nM.
As for `CC(C)S(=O)(=O)n1c(N)nc2ccc(-c3[nH]cnc3-c3ccccc3)cc21`, the TMED50 with Mus musculus [1] stood at 19.8 mg/kg. Moreover, the IC50 turned out to be 1.6 µM against Cytochrome P450 3A4, 31.8 nM in the data set listed under Mus musculus [2] and 4.2 nM in data set [5]. Moreover, in data set [4], the AUC 0-inf came out at 3.7 µM·h.
For the compound `CC(C)S(=O)(=O)n1c(N)nc2ccc(-c3[nH]cnc3-c3ccc(F)cc3)cc21.CS(=O)(=O)O.CS(=O)(=O)O`, in the data set on Mus musculus [1], the TMED50 is 9.6 mg/kg. For the same compound, the IC50 at Cytochrome P450 3A4 was found to be 0.8 µM; in the data set listed under Mus musculus [2], 65.7 nM; in data set [5], 4.3 nM. The same compound displayed an AUC 0-inf in data set [4] of 1.4 µM·h.
The term bioavailability denotes the share of a dose that reaches the circulation, judged against a reference dose that is usually intravenous. A lower bioavailability goes with little systemic uptake. The compound `CC(C)S(=O)(=O)n1c(N)nc2ccc(-c3[nH]c(-c4c(Cl)cccc4Cl)nc3-c3ccccc3)cc21.CS(=O)(=O)O` yielded a TMED50 in the data set on Mus musculus [1] of 2.5 mg/kg. Further, in data set [8], the bioavailability came to 55%. In addition, the results for the IC50 (in the data set listed under Mus musculus [2]; in data set [5]) were 3.4 nM and 15.3 nM, respectively. The AUC 0-inf in data set [4] came to 17 µM·h.
`CC(C)S(=O)(=O)n1c(N)nc2ccc(-c3[nH]c(C(C)(C)C)nc3-c3ccc(F)cc3)cc21.CS(=O)(=O)O.CS(=O)(=O)O` came in with a TMED50 with Mus musculus [1] of 3.9 mg/kg. The IC50 on Cytochrome P450 3A4 came out at 31.8 µM; in the data set listed under Mus musculus [2], 31.1 nM; in data set [5], 15.9 nM. Further, the AUC 0-inf in data set [4] was found to be 13.5 µM·h.
The compound `CS(=O)(=O)O.CS(=O)(=O)O.Nc1nc2ccc(-c3[nH]c(-c4c(F)cccc4F)nc3-c3ccccc3)cc2n1S(=O)(=O)C1CCCC1` came in with a TMED50 with Mus musculus [1] of 5.1 mg/kg. The IC50 against Cytochrome P450 3A4 came to 13 µM; in the data set listed under Mus musculus [2], 6 nM; in [5] it was 19.9 nM. Besides, the AUC 0-inf in data set [4] was found to be 0.9 µM·h.
On to `CC(C)S(=O)(=O)n1c(N)nc2ccc(-c3c(-c4ccc(F)cc4)ncn3C)cc21`, for which the values for the IC50 (in the data set listed under Mus musculus [2]; in data set [5]) were 720 nM and 20.7 nM, respectively.
For the compound `CC(C)S(=O)(=O)n1c(N)nc2ccc(-c3[nH]c(C(C)(C)C)nc3-c3ccc(F)cc3F)cc21.CS(=O)(=O)O`, the TMED50 in the data set on Mus musculus [1] stood at 2.2 mg/kg; in the data set with Rattus norvegicus [3], 1.5 mg/kg; in the data set with Rattus norvegicus [6], 8.1 mg/kg. For the same compound, the figures for the IC50 (in the data set listed under Mus musculus [2]; in data set [5]) were 6.2 nM and 4.4 nM, respectively. The same compound returned an AUC 0-inf in data set [4] of 14.6 µM·h. The same compound returned an inhibition in vivo at 3 mg/kg with Rattus norvegicus [7] of 81%.
In the data set with Mus musculus [1], `CN(C)S(=O)(=O)n1c(N)nc2ccc(-c3[nH]c(-c4c(F)cccc4F)nc3-c3ccccc3)cc21.CS(=O)(=O)O.CS(=O)(=O)O` returned a TMED50 of 12.5 mg/kg. Moreover, the IC50 in the data set listed under Mus musculus [2] turned out to be 8.8 nM; in data set [5] it was 22.8 nM. The AUC 0-inf in [4] was 9.8 µM·h.
The compound `CC(C)S(=O)(=O)n1c(N)nc2ccc(-c3nc(-c4c(F)cccc4F)[nH]c3-c3ccccc3)cc21` showed a TMED50 in the data set on Mus musculus [1] of 5.2 mg/kg. Besides, in [9], the AUC 0-inf turned out to be 5.4 µM·h. The IC50 at Cytochrome P450 3A4 was 6.3 µM; in the data set listed under Mus musculus [2], 10.3 nM; in data set [5], 4.9 nM.
The compound `CC(C)c1nc(-c2ccc(F)cc2)c(-c2ccc3nc(N)n(S(=O)(=O)C(C)C)c3c2)[nH]1.CS(=O)(=O)O` gave a TMED50 with Mus musculus [1] of 4.9 mg/kg. The IC50 against Cytochrome P450 3A4 was determined as 6.1 µM; in the data set listed under Mus musculus [2] it was 28.6 nM; in [5], 4.5 nM. For the same compound, the AUC 0-inf in [4] was found to be 12.8 µM·h.
In the data set on Mus musculus [1], `CC(C)CN1CCC(c2nc(-c3ccc4nc(N)n(S(=O)(=O)C(C)C)c4c3)c(-c3ccccc3)[nH]2)CC1` returned a TMED50 of 7.3 mg/kg. Besides, the IC50 against Cytochrome P450 3A4 was determined as 5.3 µM; in the data set listed under Mus musculus [2], 27.9 nM; in data set [5], 5.5 nM.
Regarding `CC(C)S(=O)(=O)n1c(N)nc2ccc(-c3c(-c4ccc(F)cc4)ncn3C3CCNCC3)cc21`, the figures for the half-inhibitory concentration (IC50) (in the data set filed under Mus musculus [2]; in data set [5]) were 4460 nM and 125 nM, respectively.
For `Cc1ccc(-n2nc(C(C)(C)C)cc2NC(=O)Nc2ccc(OCCN3CCOCC3)c3ccccc23)cc1` [DORAMAPIMOD], the results for the TMED50 in the data set on Rattus norvegicus [3] and in the data set with Rattus norvegicus [6] were 15 mg/kg and 30 mg/kg, respectively. In addition, in the data set with Rattus norvegicus [7], the inhibition in vivo at 3 mg/kg came out at 55%.
Taken in the same sequence, the figures for `OCCC#Cc1nc(-c2ccc(F)cc2)c(-c2ccncc2)n1CCCc1ccccc1` [RWJ-67657] were >30 mg/kg, >30 mg/kg and < 50%.
For the compound `COc1nccc(-c2c(-c3ccc(F)cc3)ncn2C2CCNCC2)n1` [SB-242235], the TMED50 in the data set on Rattus norvegicus [3] is 5 mg/kg; with Rattus norvegicus [6] it was 7 mg/kg.

The values are drawn from ChEMBL document CHEMBL1143559, “Design of potent and selective 2-aminobenzimidazole-based p38alpha MAP kinase inhibitors with excellent in vivo efficacy” (J Med Chem, 2005).
